From ChEMBL document CHEMBL1687824, “Overexpression of patA and patB, which encode ABC transporters, is associated with fluoroquinolone resistance in clinical isolates of Streptococcus pneumoniae” (2011)
In brackets after ≈: the same amount, converted by molar mass.

Key:
Assay type in all cases: functional
Streptococcus pneumoniae [1] = assay: Antibacterial activity against dye-resistant Streptococcus pneumoniae by standardized agar doubling dilution method in presence of 20 ug/ml reserpine efflux pump inhibitor
Summary of the method: (§1)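 MIC by agar doubling dilution following BSAC guidelines. Strains grown in brain heart infusion broth 24 h at 37°C in 5% CO2. Where an efflux pump inhibitor applies, MIC redetermined with reserpine at 20 μg/ml or sodium orthovanadate at 50 μM. Synergy taken as a fall in MIC of ≥2 dilutions with inhibitor present. Dye resistance defined relative to R6 (both dyes ≥2 dilutions higher).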

Streptococcus pneumoniae [2] = assay: Antibacterial activity against dye-resistant Streptococcus pneumoniae by standardized agar doubling dilution method; summary of the method: as §1
Streptococcus pneumoniae [3] = assay: Antibacterial activity against fluoroquinolone-resistant Streptococcus pneumoniae by standardized agar doubling dilution method in presence of 20 ug/ml reserpine efflux pump inhibitor; summary of the method: as §1
Streptococcus pneumoniae [4] = assay: Antibacterial activity against wild type Streptococcus pneumoniae M3 NCTC 7466 type 2 by standardized agar doubling dilution method; summary of the method: as §1
Streptococcus pneumoniae [5] = assay: Antibacterial activity against fluoroquinolone, dye-resistant Streptococcus pneumoniae by standardized agar doubling dilution method in presence of 20 ug/ml reserpine efflux pump inhibitor; summary of the method: as §1
Streptococcus pneumoniae [6] = assay: Antibacterial activity against fluoroquinolone, dye-susceptible Streptococcus pneumoniae by standardized agar doubling dilution method; summary of the method: as §1
Streptococcus pneumoniae [7] = assay: Antibacterial activity against wild type Streptococcus pneumoniae M3 NCTC 7466 type 2 by standardized agar doubling dilution method in presence of 20 ug/ml reserpine efflux pump inhibitor; summary of the method: as §1
Streptococcus pneumoniae [8] = assay: Antibacterial activity against fluoroquinolone, dye-susceptible Streptococcus pneumoniae by standardized agar doubling dilution method in presence of 20 ug/ml reserpine efflux pump inhibitor; summary of the method: as §1
Streptococcus pneumoniae [9] = assay: Antibacterial activity against wild type Streptococcus pneumoniae R6 by standardized agar doubling dilution method; summary of the method: as §1
Streptococcus pneumoniae [10] = assay: Antibacterial activity against fluoroquinolone-resistant Streptococcus pneumoniae by standardized agar doubling dilution method; summary of the method: as §1
Streptococcus pneumoniae [11] = assay: Antibacterial activity against wild type Streptococcus pneumoniae R6 by standardized agar doubling dilution method in presence of 20 ug/ml reserpine efflux pump inhibitor; summary of the method: as §1
Streptococcus pneumoniae [12] = assay: Antibacterial activity against fluoroquinolone, dye-resistant Streptococcus pneumoniae by standardized agar doubling dilution method; summary of the method: as §1
Streptococcus pneumoniae [13] = assay: Antibacterial activity against wild type Streptococcus pneumoniae M4 NCTC 7465 type 1 by standardized agar doubling dilution method in presence of 20 ug/ml reserpine efflux pump inhibitor; summary of the method: as §1
Streptococcus pneumoniae [14] = assay: Antibacterial activity against wild type Streptococcus pneumoniae M4 NCTC 7465 type 1 by standardized agar doubling dilution method; summary of the method: as §1

## CCn1cc(C(=O)O)c(=O)c2cc(F)c(N3CCNCC3)cc21 [NORFLOXACIN]
Streptococcus pneumoniae [1]
  MIC: 1 µg/mL
  MIC90: 1 µg/mL
Streptococcus pneumoniae [2]
  MIC: 4 µg/mL (≈ 12.5 µM)
  MIC90: 4 µg/mL (≈ 12.5 µM)
Streptococcus pneumoniae [3]
  MIC90: 8 µg/mL
Streptococcus pneumoniae [4]
  MIC: 4 µg/mL (≈ 12.5 µM)
Streptococcus pneumoniae [5]
  MIC90: 8 µg/mL
Streptococcus pneumoniae [6]
  MIC90: 4 µg/mL (≈ 12.5 µM)
Streptococcus pneumoniae [7]
  MIC: 2 µg/mL
Streptococcus pneumoniae [8]
  MIC: 1 µg/mL
  MIC90: 1 µg/mL
Streptococcus pneumoniae [9]
  MIC: 4 µg/mL (≈ 12.5 µM)
Streptococcus pneumoniae [10]
  MIC90: 32 µg/mL (≈ 100 µM)
Streptococcus pneumoniae [11]
  MIC: 2 µg/mL
Streptococcus pneumoniae [12]
  MIC90: 32 µg/mL (≈ 100 µM)
Streptococcus pneumoniae [13]
  MIC: 4 µg/mL
Streptococcus pneumoniae [14]
  MIC: 8 µg/mL (≈ 25.1 µM)
